{"source": "ChEMBL document CHEMBL5325428", "about": "(Eur J Med Chem, 2023)", "key": {"Cathepsin D": {"target": "Cathepsin D (Homo sapiens, UniProt P07339)", "sequence (P07339 65-162 limits assumed)": "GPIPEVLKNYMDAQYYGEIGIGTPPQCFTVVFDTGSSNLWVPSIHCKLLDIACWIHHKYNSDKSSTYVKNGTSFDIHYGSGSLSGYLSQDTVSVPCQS", "sequence (P07339 169-412 limits assumed)": "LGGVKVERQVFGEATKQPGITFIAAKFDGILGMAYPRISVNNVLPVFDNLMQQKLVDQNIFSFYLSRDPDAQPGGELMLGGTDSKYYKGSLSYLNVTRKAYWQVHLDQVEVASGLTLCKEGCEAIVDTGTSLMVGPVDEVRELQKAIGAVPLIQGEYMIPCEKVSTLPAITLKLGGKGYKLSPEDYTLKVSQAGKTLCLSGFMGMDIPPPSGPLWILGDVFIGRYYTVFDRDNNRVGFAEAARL", "assay": "Inhibition of human Cathepsin D", "assay_type": "toxicity", "how_it_was_run": "(§1)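 Commercial purified human proteases were assayed following the manufacturers' procedures. IC50 values are mean ± SD.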"}, "Cathepsin B": {"target": "Cathepsin B (Homo sapiens, UniProt P07858)", "assay": "Inhibition of human Cathepsin B", "assay_type": "toxicity", "how_it_was_run": "as §1"}, "[1]": {"assay": "Safety index, ratio of CC50 for cytotoxicity against human HEK293T cells to EC50 for antiviral activity against SARS-CoV-2 Wuhan-HU-1 infected in HEK293T cells", "assay_type": "toxicity, cell-based", "conditions": "read-out: Ratio CC50/EC50", "how_it_was_run": "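In vitro safety index was calculated as the 293T CC50 divided by the SARS-CoV-2 replicon EC50.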"}, "chymotrypsin": {"target": "chymotrypsin (Homo sapiens, UniProt P17538+P40313+Q6GPI1+Q99895)", "assay": "Inhibition of human chymotrypsin", "assay_type": "toxicity", "how_it_was_run": "as §1"}, "Neutrophil elastase": {"target": "T1, Neutrophil elastase (Homo sapiens, UniProt P08246)", "T1 sequence (P08246 whole entry)": "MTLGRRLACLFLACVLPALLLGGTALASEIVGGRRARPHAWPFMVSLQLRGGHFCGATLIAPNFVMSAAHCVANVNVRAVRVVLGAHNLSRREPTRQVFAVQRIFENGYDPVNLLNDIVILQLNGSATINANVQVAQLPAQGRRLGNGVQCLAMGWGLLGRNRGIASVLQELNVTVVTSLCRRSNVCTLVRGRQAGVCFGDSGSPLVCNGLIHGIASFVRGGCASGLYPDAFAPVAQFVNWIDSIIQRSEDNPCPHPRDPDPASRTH", "assay": "Inhibition of human neutrophil elastase", "assay_type": "toxicity", "how_it_was_run": "as §1"}, "Procathepsin L": {"target": "Procathepsin L (Homo sapiens, UniProt P07711)", "sequence (P07711 whole entry)": "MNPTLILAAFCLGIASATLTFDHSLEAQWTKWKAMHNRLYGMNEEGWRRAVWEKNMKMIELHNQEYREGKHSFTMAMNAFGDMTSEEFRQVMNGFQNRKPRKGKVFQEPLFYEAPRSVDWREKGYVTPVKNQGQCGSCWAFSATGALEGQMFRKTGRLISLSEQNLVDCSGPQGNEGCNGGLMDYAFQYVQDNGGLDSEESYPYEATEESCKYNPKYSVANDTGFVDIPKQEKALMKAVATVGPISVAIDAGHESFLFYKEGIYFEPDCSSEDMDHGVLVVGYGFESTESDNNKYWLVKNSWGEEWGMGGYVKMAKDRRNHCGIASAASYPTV", "assay": "Inhibition of human Cathepsin L", "assay_type": "toxicity", "how_it_was_run": "as §1"}, "Prothrombin": {"target": "Prothrombin (Homo sapiens, UniProt P00734)", "assay": "Inhibition of human thrombin", "assay_type": "toxicity", "how_it_was_run": "as §1"}, "SARS-CoV-2": {"system": "SARS-CoV-2", "assay": "Antiviral activity against SARS-CoV-2 Wuhan-HU-1 infected in HEK293T cells assessed as inhibition of viral replication incubated for 30 hrs by luciferase reporter gene assay", "assay_type": "functional, organism-based", "conditions": "Severe acute respiratory syndrome coronavirus 2, Wuhan-HU-1, HEK-293T", "how_it_was_run": "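This is a non-infectious Wuhan-Hu-1 replicon system, not infectious virus. Replicon RNA was electroporated into 293T cells, which were then incubated for 30 h with compound at 2, 0.5, 0.1 and 0.02 µM or with 0.1% DMSO. Read-out was luciferase activity. Values are mean ± SD.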"}, "Cathepsin G": {"target": "T2, Cathepsin G (Homo sapiens, UniProt P08311)", "T2 sequence (P08311 whole entry)": "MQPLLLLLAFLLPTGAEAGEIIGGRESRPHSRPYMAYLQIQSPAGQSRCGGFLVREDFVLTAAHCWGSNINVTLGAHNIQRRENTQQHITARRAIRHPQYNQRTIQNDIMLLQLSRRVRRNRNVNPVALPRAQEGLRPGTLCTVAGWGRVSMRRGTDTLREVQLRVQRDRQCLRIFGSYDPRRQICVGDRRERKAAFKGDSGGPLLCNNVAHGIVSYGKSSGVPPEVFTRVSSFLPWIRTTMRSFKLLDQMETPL", "assay": "Inhibition of human Cathepsin G", "assay_type": "toxicity", "how_it_was_run": "as §1"}, "[2]": {"assay": "Cytotoxicity against human HEK293T cells assessed as reduction in cell viability incubated for 72 hrs by CytoTox 96 nonradioactive assay", "assay_type": "toxicity, cell-based, HEK-293T"}, "[3]": {"system": "Feline infectious peritonitis virus", "assay": "Antiviral activity against FIPV 1146 infected in CRFK cells assessed as inhibition of viral replication incubated for upto 168 hrs by TCID50 method", "assay_type": "functional, organism-based", "conditions": "Alphacoronavirus 1, 1146, CRFK", "how_it_was_run": "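Crandell-Rees feline kidney cells infected with FIPV-1146; test compounds added to the medium at various concentrations. EC50 was fitted from the dose-dependent inhibition curve with a variable slope. Values are mean ± SD.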"}, "[4]": {"target": "Replicase polyprotein 1ab (Severe acute respiratory syndrome coronavirus 2, UniProt P0DTD1)", "assay": "Inhibition of N-terminal His6-tagged full length SARS-CoV-2 3CLpro using FAM-SAVLQ as substrate preincubated with enzyme for 1 hr followed by susbtrate addition and measured after 1 hr by FRET assay"}, "[5]": {"assay": "Inhibition of MERS-CoV 3CLpro using FAM-SAVLQ as substrate preincubated with enzyme for 1 hr followed by susbtrate addition and measured after 1 hr by FRET assay", "set-up": "species or system Middle East respiratory syndrome-related coronavirus"}}}
{"smiles": "[2H]C([2H])(OC(=O)N[C@@H](CC(C)C)C(=O)N[C@H](C=O)C[C@@H]1CCNC1=O)C(C)(C)Oc1ccc(Cl)cc1", "values": [{"measurement": "IC50", "setting": "Cathepsin D", "result": "> 50000", "unit": "nM"}, {"measurement": "IC50", "setting": "Cathepsin B", "result": 800, "unit": "nM"}, {"measurement": "selectivity ratio", "setting": "[1]", "result": 3330}, {"measurement": "IC50", "setting": "chymotrypsin", "result": "> 50000", "unit": "nM"}, {"measurement": "IC50", "setting": "Neutrophil elastase", "result": "> 50000", "unit": "nM"}, {"measurement": "IC50", "setting": "Procathepsin L", "result": 40, "unit": "nM"}, {"measurement": "IC50", "setting": "Prothrombin", "result": "> 50000", "unit": "nM"}, {"measurement": "EC50", "setting": "SARS-CoV-2", "result": 15, "unit": "nM"}, {"measurement": "IC50", "setting": "Cathepsin G", "result": "> 50000", "unit": "nM"}, {"measurement": "CC50 at 72 h", "setting": "[2]", "result": "> 50000", "unit": "nM"}, {"measurement": "EC50", "setting": "[3]", "result": 100, "unit": "nM"}, {"measurement": "IC50", "setting": "[4]", "result": 170, "unit": "nM"}]}
{"smiles": "CC(C)C[C@H](NC(=O)OCC(C)(C)Sc1cccc(Cl)c1)C(=O)N[C@H](C=O)C[C@@H]1CCNC1=O", "values": [{"measurement": "IC50", "setting": "Cathepsin D", "result": "> 50000", "unit": "nM"}, {"measurement": "IC50", "setting": "Cathepsin B", "result": 1400, "unit": "nM"}, {"measurement": "selectivity ratio", "setting": "[1]", "result": 3330}, {"measurement": "IC50", "setting": "chymotrypsin", "result": "> 50000", "unit": "nM"}, {"measurement": "IC50", "setting": "Neutrophil elastase", "result": "> 50000", "unit": "nM"}, {"measurement": "IC50", "setting": "Procathepsin L", "result": 30, "unit": "nM"}, {"measurement": "IC50", "setting": "Prothrombin", "result": "> 50000", "unit": "nM"}, {"measurement": "EC50", "setting": "SARS-CoV-2", "result": 10, "unit": "nM"}, {"measurement": "IC50", "setting": "[5]", "result": 110, "unit": "nM"}, {"measurement": "IC50", "setting": "Cathepsin G", "result": "> 50000", "unit": "nM"}, {"measurement": "CC50 at 72 h", "setting": "[2]", "result": "> 50000", "unit": "nM"}, {"measurement": "EC50", "setting": "[3]", "result": 190, "unit": "nM"}, {"measurement": "IC50", "setting": "[4]", "result": 150, "unit": "nM"}]}
{"smiles": "CC(C)C[C@H](NC(=O)OCC(C)(C)Oc1cccc(Cl)c1)C(=O)N[C@H](C=O)C[C@@H]1CCNC1=O", "values": [{"measurement": "IC50", "setting": "Cathepsin D", "result": "> 50000", "unit": "nM"}, {"measurement": "IC50", "setting": "Cathepsin B", "result": 900, "unit": "nM"}, {"measurement": "selectivity ratio", "setting": "[1]", "result": 3330}, {"measurement": "IC50", "setting": "chymotrypsin", "result": "> 50000", "unit": "nM"}, {"measurement": "IC50", "setting": "Neutrophil elastase", "result": "> 50000", "unit": "nM"}, {"measurement": "IC50", "setting": "Procathepsin L", "result": 20, "unit": "nM"}, {"measurement": "IC50", "setting": "Prothrombin", "result": "> 50000", "unit": "nM"}, {"measurement": "EC50", "setting": "SARS-CoV-2", "result": 13, "unit": "nM"}, {"measurement": "IC50", "setting": "Cathepsin G", "result": "> 50000", "unit": "nM"}, {"measurement": "CC50 at 72 h", "setting": "[2]", "result": "> 50000", "unit": "nM"}, {"measurement": "EC50", "setting": "[3]", "result": 60, "unit": "nM"}, {"measurement": "IC50", "setting": "[4]", "result": 190, "unit": "nM"}]}
{"smiles": "CC(C)C[C@H](NC(=O)OCC(C)(C)Sc1ccccc1)C(=O)N[C@H](C=O)C[C@@H]1CCNC1=O", "values": [{"measurement": "IC50", "setting": "Cathepsin D", "result": "> 50000", "unit": "nM"}, {"measurement": "IC50", "setting": "Cathepsin B", "result": 1900, "unit": "nM"}, {"measurement": "selectivity ratio", "setting": "[1]", "result": 3330}, {"measurement": "IC50", "setting": "chymotrypsin", "result": "> 50000", "unit": "nM"}, {"measurement": "IC50", "setting": "Neutrophil elastase", "result": "> 50000", "unit": "nM"}, {"measurement": "IC50", "setting": "Procathepsin L", "result": 30, "unit": "nM"}, {"measurement": "IC50", "setting": "Prothrombin", "result": "> 50000", "unit": "nM"}, {"measurement": "EC50", "setting": "SARS-CoV-2", "result": 12, "unit": "nM"}, {"measurement": "IC50", "setting": "[5]", "result": 80, "unit": "nM"}, {"measurement": "IC50", "setting": "Cathepsin G", "result": "> 50000", "unit": "nM"}, {"measurement": "CC50 at 72 h", "setting": "[2]", "result": "> 50000", "unit": "nM"}, {"measurement": "EC50", "setting": "[3]", "result": 80, "unit": "nM"}, {"measurement": "IC50", "setting": "[4]", "result": 70, "unit": "nM"}]}
{"smiles": "[2H]C([2H])(OC(=O)N[C@@H](CC(C)C)C(=O)N[C@H](C=O)C[C@@H]1CCNC1=O)C(C)(C)Sc1ccccc1", "values": [{"measurement": "IC50", "setting": "Cathepsin D", "result": "> 50000", "unit": "nM"}, {"measurement": "IC50", "setting": "Cathepsin B", "result": 2000, "unit": "nM"}, {"measurement": "selectivity ratio", "setting": "[1]", "result": 3330}, {"measurement": "IC50", "setting": "chymotrypsin", "result": "> 50000", "unit": "nM"}, {"measurement": "IC50", "setting": "Neutrophil elastase", "result": "> 50000", "unit": "nM"}, {"measurement": "IC50", "setting": "Procathepsin L", "result": 30, "unit": "nM"}, {"measurement": "IC50", "setting": "Prothrombin", "result": "> 50000", "unit": "nM"}, {"measurement": "EC50", "setting": "SARS-CoV-2", "result": 11, "unit": "nM"}, {"measurement": "IC50", "setting": "[5]", "result": 60, "unit": "nM"}, {"measurement": "IC50", "setting": "Cathepsin G", "result": "> 50000", "unit": "nM"}, {"measurement": "CC50 at 72 h", "setting": "[2]", "result": "> 50000", "unit": "nM"}, {"measurement": "EC50", "setting": "[3]", "result": 100, "unit": "nM"}, {"measurement": "IC50", "setting": "[4]", "result": 200, "unit": "nM"}]}
